One block for each molecule: values may come before it.
Columns and labels:
Mus musculus [1] = assay: Antitumor activity against P388 leukemia in mice at a dose of 40 mg/kg administered intraperitoneally for 5 days; format: functional; settings: route intraperitoneal
Method in brief: (§1)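 CDF1 hybrid male or female mice, 10 per group, were inoculated ip on day 0 with 10^6 viable P388 leukemia cells. Drug in distilled water was given ip (0.1 mL/10 g body weight) daily on days 1-5, with vehicle, 5-fluorouracil and BD 84 controls given the same way. T/C = median survival of treated/controls × 100; T/C > 128% counted as significant.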

Mus musculus [2] = assay: Antitumor activity against P388 leukemia in intraperitoneally for 5 days; format: functional
Method in brief: (§2)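 CDF1 hybrid male or female mice, 10 per group, were inoculated ip with 10^6 viable P388 cells on day 0. Drugs in distilled water were given ip (0.1 mL/10 g body weight) daily D1-5. Vehicle, 5-fluorouracil and BD 84 were given the same way. T/C = median survival day of treated / controls × 100; T/C > 128% was significant; cures counted at D60.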

Mus musculus [3] = assay: Antitumor activity against P388 leukemia in mice at a dose of 80 mg/kg administered intraperitoneally for 5 days; format: functional, organism-based; parameters: dose 80 mg/kg; method in brief: as §1
Calf thymus DNA = assay: Apparent DNA affinity constant; format: nucleic-acid assay; settings: Bos taurus
Method in brief: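 Apparent DNA affinity constant was measured by competition with ethidium bromide. Buffer was 20 mM Na2HPO4/NaH2PO4, 0.1 M NaCl, 1 mM EDTA, pH 7.4, with calf thymus DNA at 10 μg/mL. Values are given in 10^6 M⁻¹.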

Mus musculus [4] = assay: Antitumor activity against P388 leukemia in mice at a dose of 20 mg/kg administered intraperitoneally for 5 days; format: functional; settings: route intraperitoneal; method in brief: as §2
L1210 = assay: Ability to reduce the cell count to 50% in L1210 culture cells; format: functional; settings: Mus musculus, read-out: ID50 (the source's name)
Method in brief: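 L1210 cells in exponential growth in RPMI 1640 with 2 mM glutamine, penicillin/streptomycin and 10% FCS, 37 °C, 5% CO2. Drugs dissolved in distilled water were added to cells at 0.8 × 10^5 cells/mL for 48 h, then cells were counted. ID50 is the concentration halving cell proliferation versus controls, from regression of dose-response data; mean of two independent experiments.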

Mus musculus [5] = assay: Antitumor activity against B16 melanoma infected intraperitoneally; format: functional
Method in brief: (§3)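 Hybrid BD F1 mice were inoculated ip at D0 with 0.5 mL of B16 melanoma homogenate (1 g tumor in 10 mL physiological serum). Drugs were given ip daily D1-9. Cisplatin 0.5 mg/kg was the positive control under the same schedule.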

Mus musculus [6] = assay: Antitumor activity against P388 cells at a dose of 5 mg/kg administered intraperitoneally to P388 leukemia model; format: functional; settings: route intraperitoneal
Method in brief: (§4)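 Mice were inoculated ip with 10^6 P388 leukemia cells at D0, then given a single ip drug dose on D1. Weight change was recorded. T/C % = median survival day of treated / controls × 100; survivors counted at D30; 10 mice per dose group, 20 controls.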

Mus musculus [7] = assay: Antitumor activity against P388 cells at a dose of 20 mg/kg administered intraperitoneally to P388 leukemia model; format: functional; settings: route intraperitoneal; method in brief: as §4
Mus musculus [8] = assay: Survivors at day 30 when a dose of 10 mg/kg to P388 leukemia mice model; 0/10; format: functional
Method in brief: (§5)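 P388 leukaemia in CDF1 hybrid mice, 10 per group. At D0, 10^6 viable cells were inoculated ip, followed by a single ip dose of drug in distilled water on D1. Weight change, median survival day, T/C (treated/control median survival × 100) and survivors at D30 were recorded. Controls were 20 mice.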

Mus musculus [9] = assay: Antitumor activity against B16 melanoma infected mice at a dose of 1.25 mg/kg administered intraperitoneally; format: functional; settings: route intraperitoneal; method in brief: as §3
Mus musculus [10] = assay: Weight change in g when a dose of 40 mg/kg administered intraperitoneally to P388 leukemia mice model; format: functional; settings: route intraperitoneal
Method in brief: (§6)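 P388 model with a single ip dose. Mice (10 per group) were inoculated ip at D0 with 10^6 P388 cells and given one ip drug dose at D1. Body-weight change (g), median survival day, T/C and survivors at D30 were recorded.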

Mus musculus [11] = assay: Median survival day in B16 melanoma infected mice when a dose of 2.5 mg/kg administered intraperitoneally; format: functional; settings: route intraperitoneal
Method in brief: (§7)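 B16 melanoma in hybrid BD F1 mice. At D0 each mouse was inoculated ip with 0.5 mL of homogenate made from 1 g of tumour in 10 mL of physiological serum. Compounds were given ip daily at the stated doses for 9 days (D1-9), with cis-platinum 0.5 mg/kg under the same schedule as positive control.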

Mus musculus [12] = assay: Survivors at day 60 when a dose of 10 mg/kg to B16 melanoma infected mice; 0/10; format: functional
Mus musculus [13] = assay: Median survival day in B16 melanoma infected mice when a dose of 5 mg/kg administered intraperitoneally; format: functional; settings: route intraperitoneal; method in brief: as §7
Mus musculus [14] = assay: Antitumor activity against P388 cells at a dose of 40 mg/kg administered intraperitoneally to P388 leukemia model; format: functional; settings: route intraperitoneal; method in brief: as §4
Mus musculus [15] = assay: Weight change in g when a dose of 10 mg/kg administered intraperitoneally to B16 melanoma infected mice; format: functional; settings: route intraperitoneal
Method in brief: (§8)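 Hybrid BDF1 mice were inoculated ip at D0 with 0.5 mL of B16 melanoma homogenate (1 g tumor in 10 mL physiological serum). Drug was given ip daily on days 1-9, with cis-platinum 0.5 mg/kg as positive control on the same schedule.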

Mus musculus [16] = assay: Median survival day in B16 melanoma infected mice when a dose of 1.25 mg/kg administered intraperitoneally; format: functional; settings: route intraperitoneal; method in brief: as §7
Mus musculus [17] = assay: Antitumor activity against B16 melanoma infected mice at a dose of 2.5 mg/kg administered intraperitoneally; format: functional; settings: route intraperitoneal; method in brief: as §3
Mus musculus [18] = assay: Weight change in g when a dose of 2.5 mg/kg administered intraperitoneally to B16 melanoma infected mice; format: functional; settings: route intraperitoneal; method in brief: as §8
Mus musculus [19] = assay: Antitumor activity against P388 leukemia in mice at a dose of 20 mg/kg administered intraperitoneally; format: functional, organism-based; parameters: dose 20 mg/kg; method in brief: as §2
Mus musculus [20] = assay: Survivors at day 60 when a dose of 2.5 mg/kg to B16 melanoma infected mice; 0/10; format: functional
Mus musculus [21] = assay: Survivors at day 30 when a dose of 5 mg/kg to P388 leukemia mice model; 0/10; format: functional
Mus musculus [22] = assay: Median survival day of P388 leukemia model when a dose of 40 mg/kg administered intraperitoneally to mice; format: functional; settings: route intraperitoneal; method in brief: as §5
Mus musculus [23] = assay: Weight change in g when a dose of 10 mg/kg administered intraperitoneally to P388 leukemia mice model; format: functional; settings: route intraperitoneal; method in brief: as §6
Mus musculus [24] = assay: Antitumor activity against P388 leukemia in mice at a dose of 1.25 mg/kg administered intraperitoneally for 5 days; format: functional; settings: route intraperitoneal; method in brief: as §2
Mus musculus [25] = assay: Survivors at day 30 when a dose of 40 mg/kg to P388 leukemia mice model; 0/10; format: functional
Mus musculus [26] = assay: Weight change in g when a dose of 5 mg/kg administered intraperitoneally to P388 leukemia mice model; format: functional; settings: route intraperitoneal; method in brief: as §6
Mus musculus [27] = assay: Weight change in g when a dose of 1.25 mg/kg administered intraperitoneally to mice; format: functional; settings: route intraperitoneal; method in brief: as §8
Mus musculus [28] = assay: Antitumor activity against B16 melanoma infected mice at a dose of 10 mg/kg administered intraperitoneally; format: functional; settings: route intraperitoneal; method in brief: as §3
Mus musculus [29] = assay: Antitumor activity against P388 leukemia in mice at a dose of 0.625 mg/kg administered intraperitoneally for 5 days; format: functional; settings: route intraperitoneal; method in brief: as §2
Mus musculus [30] = assay: Median survival day of P388 leukemia model when a dose of 10 mg/kg administered intraperitoneally; format: functional; settings: route intraperitoneal; method in brief: as §5
Mus musculus [31] = assay: Weight change in g when a dose of 20 mg/kg administered intraperitoneally to P388 leukemia mice model; format: functional; settings: route intraperitoneal; method in brief: as §6
Mus musculus [32] = assay: Median survival day of P388 leukemia model when a dose of 20 mg/kg administered intraperitoneally; format: functional; settings: route intraperitoneal; method in brief: as §5
Mus musculus [33] = assay: Survivors at day 60 when a dose of 1.25 mg/kg to B16 melanoma infected mice; 0/10; format: functional
Mus musculus [34] = assay: Weight change in g when a dose of 5 mg/kg administered intraperitoneally to B16 melanoma infected mice; format: functional; settings: route intraperitoneal; method in brief: as §8
Mus musculus [35] = assay: Antitumor activity against P388 leukemia in mice at a dose of 10 mg/kg administered intraperitoneally for 5 days; format: functional; settings: route intraperitoneal; method in brief: as §2
Mus musculus [36] = assay: Median survival day of P388 leukemia model when a dose of 5 mg/kg administered intraperitoneally; format: functional; settings: route intraperitoneal; method in brief: as §5
Mus musculus [37] = assay: Antitumor activity against P388 leukemia in mice at a dose of 2.5 mg/kg administered intraperitoneally for 5 days; format: functional; settings: route intraperitoneal; method in brief: as §2
Mus musculus [38] = assay: Survivors at day 30 when a dose of 20 mg/kg to P388 leukemia mice model; 0/10; format: functional; method in brief: as §5
Mus musculus [39] = assay: Median survival day in B16 melanoma infected mice when a dose of 10 mg/kg administered intraperitoneally; format: functional; settings: route intraperitoneal; method in brief: as §7
Mus musculus [40] = assay: Antitumor activity against P388 cells at a dose of 10 mg/kg administered intraperitoneally to P388 leukemia model; format: functional; settings: route intraperitoneal; method in brief: as §4
Mus musculus [41] = assay: Survivors at day 60 when a dose of 5 mg/kg to B16 melanoma infected mice; 0/10; format: functional

K aff (Calf thymus DNA): 220000 M⁻¹
IC50 (L1210): 300 nM
Compound: CCN(CC)CCCNc1[nH]cc(C)c2nc3ccc(OC)cc3c1-2
T/C (Mus musculus [1]): 176%
T/C (Mus musculus [2]): 147%
T/C (Mus musculus [3]): Toxic
T/C (Mus musculus [4]): 149%

Compound: Cc1c[nH]c(NCCCN(C)C)c2c3cc(O)ccc3nc1-2
T/C (Mus musculus [5]): 160%
T/C (Mus musculus [6]): 139%
T/C (Mus musculus [7]): 142%
Survivors (Mus musculus [8]): 0
T/C (Mus musculus [9]): 116%
Weight change (Mus musculus [10]): -1.4 g
T/C (Mus musculus [2]): 186%
Median survival day (Mus musculus [11]): 38.75
Survivors (Mus musculus [12]): 0
Median survival day (Mus musculus [13]): 44
T/C (Mus musculus [14]): 139%
Weight change (Mus musculus [15]): 0.5 g
Median survival day (Mus musculus [16]): 32
T/C (Mus musculus [17]): 141%
Weight change (Mus musculus [18]): 1.8 g
T/C (Mus musculus [19]): Toxic
Survivors (Mus musculus [20]): 0
Survivors (Mus musculus [21]): 0
Median survival day (Mus musculus [22]): 15.3
Weight change (Mus musculus [23]): 0.3 g
T/C (Mus musculus [24]): 150%
Survivors (Mus musculus [25]): 0
Weight change (Mus musculus [26]): -0.1 g
K aff (Calf thymus DNA): 210000 M⁻¹
Weight change (Mus musculus [27]): 2.8 g
T/C (Mus musculus [28]): 42%
T/C (Mus musculus [29]): 139%
Median survival day (Mus musculus [30]): 15.25
Weight change (Mus musculus [31]): -0.8 g
Median survival day (Mus musculus [32]): 15.5
Survivors (Mus musculus [33]): 0
Weight change (Mus musculus [34]): 2.4 g
T/C (Mus musculus [35]): 148%
Median survival day (Mus musculus [36]): 15.3
IC50 (L1210): 90 nM
T/C (Mus musculus [37]): 145%
Survivors (Mus musculus [38]): 0
Median survival day (Mus musculus [39]): 11.7
T/C (Mus musculus [40]): 139%
Survivors (Mus musculus [41]): 0

— ChEMBL document CHEMBL1124035, “1-Amino-substituted 4-methyl-5H-pyrido[4,3-b]indoles (gamma-carbolines) as tricyclic analogues of ellipticines: a new class of antineoplastic agents” (1988)
